The source made the active and inactive calls.
Columns and labels:
[1] = tested on: P388; assay: Antitumor activity against mouse P388 cells allografted in mouse assessed as increase of median life span at 100 mg/kg, ip on day 1, 5 and 9 measured up to 60 days relative to control; type: functional; conditions: route intraperitoneal
[2] = tested on: B16; assay: Antitumor activity against mouse B16 cells allografted in BDF1 mouse assessed as disease cure at 12.5 mg/kg, ip on day 1 to 9 measured up to 80 days; type: functional, organism-based; parameters: dose 12.5 mg/kg
Method in brief: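 BDF1 mice implanted ip with a homogenate from 0.05 g of tumor. Dosed ip on days 1–9, with deaths recorded for 80 days. "Cures" counted as survivors/total at 80 days.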

[3] = tested on: B16; assay: Antitumor activity against mouse B16 cells allografted in BDF1 mouse assessed as increase of median life span at 12.5 mg/kg, ip on day 1 to 9 measured up to 80 days relative to control; type: functional; conditions: route intraperitoneal
[4] = tested on: P388; assay: Antitumor activity against mouse P388 cells allografted in mouse assessed as disease cure at 100 mg/kg, ip on day 1, 5 and 9 measured up to 60 days; type: functional, organism-based; parameters: dose 100 mg/kg
Method in brief: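 BDF or CDF1 mice injected ip with ascitic leukemia cells, then dosed ip on days 1, 5 and 9. Deaths recorded for 60 days. Read-outs: percent increase in median life span over controls, and "cures" as survivors/total at 60 days.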

[5] = tested on: P388; assay: Antitumor activity against mouse P388 cells allografted in mouse assessed as increase of median life span at 200 mg/kg, ip on day 1, 5 and 9 measured up to 60 days relative to control; type: functional; conditions: route intraperitoneal
Method in brief: (§1)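 BDF1 or CDF1 mice inoculated ip with ascitic P388 leukemia cells. Dosing ip on days 1, 5 and 9. Deaths recorded for 60 days; % increase in median life span over controls. "Cures" are survivors/total at 60 days.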

[6] = tested on: B16; assay: Antitumor activity against mouse B16 cells allografted in BDF1 mouse assessed as increase of median life span at 50 mg/kg, ip on day 1 to 9 measured up to 80 days relative to control; type: functional; conditions: route intraperitoneal
Method in brief: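 BDF1 mice implanted ip with a homogenate from 0.05 g of B16 tumor. Test agent given ip on days 1-9. Deaths recorded for 80 days. Result is % increase in median life span over untreated controls. "Cures" are survivors/total at 80 days.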

[7] = tested on: P388; assay: Antitumor activity against mouse P388 cells allografted in mouse assessed as disease cure at 200 mg/kg, ip on day 1, 5 and 9 measured up to 60 days; type: functional, organism-based; parameters: dose 200 mg/kg
Method in brief: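 BDF1 or CDF1 mice inoculated ip with ascitic P388 leukemia cells, dosed ip on days 1, 5 and 9. Deaths recorded for 60 days; "cures" taken as number of survivors/total at 60 days.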

[8] = Toxicity in […] assessed as maximum tolerated dose administered as once each 4 days for 3 total injection; type: organism-based, P388; conditions: mouse, in vivo, ip
[9] = tested on: P388; assay: Antitumor activity against mouse P388 cells allografted in ip dosed mouse assessed as minimum effective dose administered as once each 4 days for 3 total injection; type: functional; conditions: 96 h, read-out: MED
Method in brief: (§2)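 Drug given ip to P388 tumor-bearing mice, either once as a single dose or once each 4 days for three injections. Minimum effective dose defined as the dose giving 40% increase in life span over control, read from regression lines of log dose-response data.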

[10] = tested on: P388; assay: Antitumor activity against mouse P388 cells allografted in ip dosed mouse assessed as minimum effective dose administered as single dose; type: functional; conditions: read-out: MED; method in brief: as §2
[11] = tested on: P388; assay: Antitumor activity against mouse P388 cells allografted in ip dosed mouse assessed as dose providing 40% increase in life span administered as once each 4 days for 3 total injection; type: functional
Method in brief: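 P388 tumor-bearing mice dosed ip, either once as a single dose or once every 4 days for three injections. It was read from regression lines of log dose-response data.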

[12] = Therapeutic index, ratio of MTD for mouse P388 cells allografted ip dosed mouse to MED for mouse P388 cells allografted in ip dosed mouse administered as once each 4 days for 3 total injection; type: organism-based; conditions: in vivo, read-out: TI
Method in brief: (§3)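 Therapeutic index is MTD/MED for ip dosing, either single or once every 4 days ×3. MTD is the 10% lethal dose in normal mice over 21 days. MED is the dose giving a 40% life-span increase in P388-bearing mice. Both come from log dose-response regression lines.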

[13] = Toxicity in […] assessed as maximum tolerated dose administered as single dose; type: organism-based, P388; conditions: mouse, in vivo, ip
[14] = Therapeutic index, ratio of MTD for mouse P388 cells allografted ip dosed mouse to MED for mouse P388 cells allografted in ip dosed mouse administered as single dose; type: organism-based; conditions: in vivo, read-out: TI; method in brief: as §3
[15] = tested on: B16; assay: Antitumor activity against mouse B16 cells allografted in BDF1 mouse assessed as disease cure at 50 mg/kg, ip on day 1 to 9 measured up to 80 days; type: functional, organism-based; parameters: dose 50 mg/kg
Method in brief: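 BDF1 mice implanted ip with homogenate from 0.05 g of B16 tumor, then dosed ip on days 1-9. Deaths recorded for 80 days; "cures" scored as survivors/total at 80 days.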

[16] = tested on: P388; assay: Antitumor activity against mouse P388 cells allografted in mouse assessed as increase of median life span at 50 mg/kg, ip on day 1, 5 and 9 measured up to 60 days relative to control; type: functional; conditions: route intraperitoneal; method in brief: as §1

With `CCNc1ccc(NCC)c2c1C(=O)c1ccccc1C2=O` as the molecule, how does the ILS at 100 mg/kg [1] read?
Its ILS at 100 mg/kg is 0%.

Which results are given for `O=C1c2c(O)ccc(O)c2C(=O)c2c(NCCN3CC3)ccc(NCCN3CC3)c21`?
Activity [2]: inactive; ILS at 100 mg/kg [1]: 185%; ILS at 12.5 mg/kg [3]: 58%; Activity [4]: inactive

Which results are given for `CCN(CC)CCNc1ccc(NCCN(CC)CC)c2c1C(=O)c1c(O)ccc(O)c1C2=O`?
ILS at 200 mg/kg [5]: 88%; ILS at 50 mg/kg [6]: 38%

With `O=C1c2ccccc2C(=O)c2c(NCCN3CCCCC3)ccc(NCCN3CCCCC3)c21` as the molecule, how does the ILS at 200 mg/kg [5] read?
The ILS at 200 mg/kg was 27%.

What about the Activity [7] of the same molecule?
The Activity was “inactive”.

For `Cc1ccc2c(c1)C(=O)c1c(NCCN(C)C)ccc(NCCN(C)C)c1C2=O`, which ILS at 200 mg/kg [5] is on record?
The ILS at 200 mg/kg was 0%.

And the Activity [7]?
The Activity was “inactive”.

Which results are given for `O=P1(N(CCCl)CCCl)NCCCO1` (stereo not drawn) [CYCLOPHOSPHAMIDE ANHYDROUS]?
MTD at 96 h [8]: 100 mg/kg; minimal effective dose [9]: 12 mg/kg; minimal effective dose [10]: 26.3 mg/kg; Activity [11]: 142 mg/kg; selectivity ratio at 96 h [12]: 8; MTD [13]: 350 mg/kg; selectivity ratio [14]: 13

What does the source list for `CN(C)CCCCCNc1ccc(NCCCCCN(C)C)c2c1C(=O)c1ccccc1C2=O`?
ILS at 200 mg/kg [5]: 0%; Activity [7]: inactive

Which ILS at 100 mg/kg [1] does the source give for `O=C1c2ccccc2C(=O)c2c(NCCO)ccc(NCCO)c21` here?
Its ILS at 100 mg/kg is 0%.

Which ILS at 200 mg/kg [5] does the source give for `CCN1CCCC1CNc1ccc(NCC2CCCN2CC)c2c1C(=O)c1c(O)ccc(O)c1C2=O` (stereo not drawn) here?
The ILS at 200 mg/kg was 45%.

What about the ILS at 50 mg/kg [6] of the same molecule?
The ILS at 50 mg/kg was 30%.

What about the Activity [15] of the same molecule?
Its Activity is “inactive”.

And the Activity [7]?
Its Activity is “inactive”.

With `CCCNCCNc1ccc(NCCNCCC)c2c1C(=O)c1c(O)ccc(O)c1C2=O` as the molecule, how does the ILS at 50 mg/kg [6] read?
Its ILS at 50 mg/kg is 0%.

And the ILS at 50 mg/kg [16]?
Its ILS at 50 mg/kg is 36%.

What about the Activity [15] of the same molecule?
Its Activity is “inactive”.

Which results are given for `CN(C)CCNc1ccc(NCCN(C)C)c2c1C(=O)c1ccccc1C2=O`?
ILS at 100 mg/kg [1]: 68%; ILS at 50 mg/kg [6]: 39%

For `O=c1[nH]cc(F)c(=O)[nH]1` [FLUOROURACIL], which MTD at 96 h [8] is on record?
The MTD at 96 h was 48 mg/kg.

What about the minimal effective dose [9] of the same molecule?
The minimal effective dose was 11.4 mg/kg.

And the minimal effective dose [10]?
Its minimal effective dose is 88 mg/kg.

What about the Activity [11] of the same molecule?
The Activity was 70 mg/kg.

And the selectivity ratio at 96 h [12]?
Its selectivity ratio at 96 h is 4.

And the MTD [13]?
Its MTD is 280 mg/kg.

And the selectivity ratio [14]?
The selectivity ratio was 3.

What does the source list for `COc1cccc2c1C(=O)c1c(O)c3c(c(O)c1C2=O)C[C@@](O)(C(C)=O)C[C@@H]3O[C@H]1C[C@H](N)[C@H](O)[C@H](C)O1` [DAUNORUBICIN]?
minimal effective dose [10]: 0.52 mg/kg; MTD [13]: 5.2 mg/kg; selectivity ratio [14]: 10

For `CN(C)CCCNc1ccc(NCCCN(C)C)c2c1C(=O)c1ccccc1C2=O`, which ILS at 200 mg/kg [5] is on record?
The ILS at 200 mg/kg was 0%.

What about the ILS at 50 mg/kg [6] of the same molecule?
The ILS at 50 mg/kg was 0%.

Which MTD at 96 h [8] does the source give for `CN(Cc1cnc2nc(N)nc(N)c2n1)c1ccc(C(=O)N[C@@H](CCC(=O)O)C(=O)O)cc1` [METHOTREXATE] here?
Its MTD at 96 h is 17.5 mg/kg.

What about the minimal effective dose [9] of the same molecule?
Its minimal effective dose is 1.5 mg/kg.

What about the minimal effective dose [10] of the same molecule?
The minimal effective dose was 27.9 mg/kg.

What about the Activity [11] of the same molecule?
The Activity was 102 mg/kg.

And the selectivity ratio at 96 h [12]?
Its selectivity ratio at 96 h is 11.

And the MTD [13]?
Its MTD is 108 mg/kg.

And the selectivity ratio [14]?
The selectivity ratio was 4.

Which ILS at 200 mg/kg [5] does the source give for `O=C1c2c(O)ccc(O)c2C(=O)c2c(NCCN3CCOCC3)ccc(NCCN3CCOCC3)c21` here?
Its ILS at 200 mg/kg is 0%.

What about the Activity [7] of the same molecule?
The Activity was “inactive”.

With `CCCCN(CCCC)CCNc1ccc(NCCN(CCCC)CCCC)c2c1C(=O)c1c(O)ccc(O)c1C2=O` as the molecule, how does the ILS at 200 mg/kg [5] read?
The ILS at 200 mg/kg was 0%.

What about the ILS at 50 mg/kg [6] of the same molecule?
The ILS at 50 mg/kg was 0%.

And the Activity [15]?
Its Activity is “inactive”.

And the Activity [7]?
Its Activity is “inactive”.

Which results are given for `O=C1c2c(O)ccc(O)c2C(=O)c2c(NCCN3CCNCC3)ccc(NCCN3CCNCC3)c21`?
ILS at 100 mg/kg [1]: 133%; ILS at 50 mg/kg [6]: 103%; Activity [15]: inactive; Activity [4]: inactive

Which ILS at 200 mg/kg [5] does the source give for `O=C1c2c(O)ccc(O)c2C(=O)c2c(NCCCN3CCOCC3)ccc(NCCCN3CCOCC3)c21` here?
The ILS at 200 mg/kg was 40%.

What about the ILS at 50 mg/kg [6] of the same molecule?
The ILS at 50 mg/kg was 0%.

What about the Activity [15] of the same molecule?
The Activity was “inactive”.

What about the Activity [7] of the same molecule?
The Activity was “inactive”.
